What all share (assay type): cell-based
Assay [1] concerns the target T1, Toll-like receptor 8 (Homo sapiens) (UniProt Q9NR97).
T1 sequence (whole entry): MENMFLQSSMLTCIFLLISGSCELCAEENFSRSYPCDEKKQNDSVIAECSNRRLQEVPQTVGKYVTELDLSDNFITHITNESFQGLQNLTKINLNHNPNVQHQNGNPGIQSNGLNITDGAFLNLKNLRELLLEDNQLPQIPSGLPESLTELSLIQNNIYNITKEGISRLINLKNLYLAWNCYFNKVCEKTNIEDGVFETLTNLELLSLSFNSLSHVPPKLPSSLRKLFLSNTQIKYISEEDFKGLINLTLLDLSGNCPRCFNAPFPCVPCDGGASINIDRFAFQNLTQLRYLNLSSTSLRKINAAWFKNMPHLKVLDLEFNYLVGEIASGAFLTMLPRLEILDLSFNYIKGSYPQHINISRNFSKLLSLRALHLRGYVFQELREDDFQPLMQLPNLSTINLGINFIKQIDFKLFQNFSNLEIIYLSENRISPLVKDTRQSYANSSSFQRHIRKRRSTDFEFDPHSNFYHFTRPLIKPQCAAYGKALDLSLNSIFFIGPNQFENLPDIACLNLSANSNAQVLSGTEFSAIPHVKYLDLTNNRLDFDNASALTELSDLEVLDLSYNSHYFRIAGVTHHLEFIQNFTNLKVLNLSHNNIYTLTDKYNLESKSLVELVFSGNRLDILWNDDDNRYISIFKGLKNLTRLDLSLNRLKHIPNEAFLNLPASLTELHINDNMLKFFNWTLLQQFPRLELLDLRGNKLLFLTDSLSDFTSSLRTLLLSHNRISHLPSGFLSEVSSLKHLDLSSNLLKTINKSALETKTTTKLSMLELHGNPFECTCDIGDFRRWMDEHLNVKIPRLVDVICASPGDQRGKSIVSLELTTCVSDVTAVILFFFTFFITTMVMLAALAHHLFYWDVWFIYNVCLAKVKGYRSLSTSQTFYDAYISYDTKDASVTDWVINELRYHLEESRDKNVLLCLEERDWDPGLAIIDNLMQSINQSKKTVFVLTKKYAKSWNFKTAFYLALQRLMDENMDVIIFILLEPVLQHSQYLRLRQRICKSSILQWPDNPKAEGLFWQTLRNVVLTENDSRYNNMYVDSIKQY
In words: Agonist activity at TLR8 in human PBMC cells assessed as induction of MIP-1alpha production incubated for 16 hrs by immunoassay. The settings on record: filed as agonist. The gist of the method:
(§1)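 Fresh human PBMCs isolated from venous blood, plated at 10^5 cells in 100 µL per well and stimulated for 16 h with graded concentrations of compound. Supernatants were collected by centrifugation and assayed in duplicate with a multiplexed cytokine/chemokine magnetic bead array.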

In another assay the target is Toll-like receptor 2 (Homo sapiens, UniProt O60603). In words: Agonist activity at human TLR2 stably expressed in HEK293 cells cotransfected with secreted alkaline phosphatase assessed as induction of NFkappaB activation by quanti-blue SEAP reporter gene based spectrophotometric method. The gist of the method:
(§2)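 HEK293 cells stably co-transfected with the matching human TLR (2, 3, 4, 5, 7, 8 or 9) and NF-κB/AP-1-driven secreted alkaline phosphatase were kept in selection medium. About 10^5 cells/ml were incubated with graded concentrations of stimulus. sAP was read at 620 nm with a chromogen in detection medium. EC50 came from four-parameter logistic fits on quadruplicates.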
A general note: A reporter such as luciferase makes a cellular process visible.

For assay [2], the target named is T1, Toll-like receptor 8 (Homo sapiens). In words: Agonist activity at human TLR8 stably expressed in HEK293 cells cotransfected with secreted alkaline phosphatase assessed as induction of NFkappaB activation by measuring maximal response by quanti-blue SEAP reporter gene-based spectrophotometric method. To be noted: filed as agonist. A digest of the protocol: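 TLR8/sAP HEK293 reporter cells, about 10^5 cells/ml, were exposed to graded ligand concentrations, and sAP was read at 620 nm with a chromogenic detection medium. Maximal response was compared across the dose-response curve, with area under the curve also reported. Quadruplicate samples were used.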

Assay [3] addresses T2, Toll-like receptor 7 (Homo sapiens) (UniProt Q9NYK1).
T2 sequence (whole entry): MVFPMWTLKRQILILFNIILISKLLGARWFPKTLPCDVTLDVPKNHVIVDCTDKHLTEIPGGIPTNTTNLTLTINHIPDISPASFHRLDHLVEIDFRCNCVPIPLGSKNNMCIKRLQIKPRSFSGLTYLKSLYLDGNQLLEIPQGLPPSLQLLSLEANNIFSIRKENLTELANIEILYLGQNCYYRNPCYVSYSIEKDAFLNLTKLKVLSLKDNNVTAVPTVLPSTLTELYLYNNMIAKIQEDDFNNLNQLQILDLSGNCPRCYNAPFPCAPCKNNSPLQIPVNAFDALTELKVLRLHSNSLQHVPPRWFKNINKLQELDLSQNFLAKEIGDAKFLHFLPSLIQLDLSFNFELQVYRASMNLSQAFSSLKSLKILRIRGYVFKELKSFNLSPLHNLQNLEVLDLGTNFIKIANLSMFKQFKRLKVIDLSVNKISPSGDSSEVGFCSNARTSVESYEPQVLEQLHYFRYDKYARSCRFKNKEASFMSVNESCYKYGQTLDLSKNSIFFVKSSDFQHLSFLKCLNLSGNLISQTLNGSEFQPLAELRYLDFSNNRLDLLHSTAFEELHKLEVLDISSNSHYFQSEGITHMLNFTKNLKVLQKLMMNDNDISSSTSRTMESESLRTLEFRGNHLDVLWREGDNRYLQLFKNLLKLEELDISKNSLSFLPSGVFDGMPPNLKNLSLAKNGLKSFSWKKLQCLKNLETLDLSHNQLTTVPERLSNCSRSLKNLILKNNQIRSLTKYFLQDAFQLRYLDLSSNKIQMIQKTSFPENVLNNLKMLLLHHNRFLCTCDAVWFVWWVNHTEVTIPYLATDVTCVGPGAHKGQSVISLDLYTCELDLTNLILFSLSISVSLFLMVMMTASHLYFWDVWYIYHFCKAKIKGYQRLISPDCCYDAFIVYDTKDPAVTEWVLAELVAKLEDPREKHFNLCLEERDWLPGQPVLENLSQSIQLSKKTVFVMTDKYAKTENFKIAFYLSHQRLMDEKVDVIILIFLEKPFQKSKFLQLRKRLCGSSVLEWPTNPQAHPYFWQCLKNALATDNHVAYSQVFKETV
In words: Agonist activity at human TLR7 stably expressed in HEK293 cells cotransfected with secreted alkaline phosphatase assessed as induction of NFkappaB activation by quanti-blue SEAP reporter gene based spectrophotometric method. A digest of the protocol:
as §2

Assay [4] addresses T1, Toll-like receptor 8 (Homo sapiens). In words: Agonist activity at TLR8 in human PBMC cells assessed as induction of MCP1 production incubated for 16 hrs by immunoassay. The settings on record: filed as agonist. A digest of the protocol: as §1
A further assay has as its target Toll-like receptor 5 (Homo sapiens, UniProt O60602). In words: Agonist activity at human TLR5 stably expressed in HEK293 cells cotransfected with secreted alkaline phosphatase assessed as induction of NFkappaB activation by quanti-blue SEAP reporter gene based spectrophotometric method. The gist of the method:
as §2

The next assay addresses Toll-like receptor 4 (Homo sapiens, UniProt O00206). In words: Agonist activity at human TLR4 stably expressed in HEK293 cells cotransfected with secreted alkaline phosphatase assessed as induction of NFkappaB activation by quanti-blue SEAP reporter gene based spectrophotometric method. A digest of the protocol:
as §2

Assay [5] addresses T1, Toll-like receptor 8 (Homo sapiens). In words: Agonist activity at TLR8 in human PBMC cells assessed as induction of IL-1beta production incubated for 16 hrs by immunoassay. To be noted: filed as agonist. A digest of the protocol:
as §1

From ChEMBL document CHEMBL4765226, “Identification of a Human Toll-Like Receptor (TLR) 8-Specific Agonist and a Functional Pan-TLR Inhibitor in 2-Aminoimidazoles” (J Med Chem, 2016) come the findings set out here.

Calls of active or inactive are those of the source. No cut-off for these calls is given here.

Chain of Toll-like receptor 4 (O00206 whole entry): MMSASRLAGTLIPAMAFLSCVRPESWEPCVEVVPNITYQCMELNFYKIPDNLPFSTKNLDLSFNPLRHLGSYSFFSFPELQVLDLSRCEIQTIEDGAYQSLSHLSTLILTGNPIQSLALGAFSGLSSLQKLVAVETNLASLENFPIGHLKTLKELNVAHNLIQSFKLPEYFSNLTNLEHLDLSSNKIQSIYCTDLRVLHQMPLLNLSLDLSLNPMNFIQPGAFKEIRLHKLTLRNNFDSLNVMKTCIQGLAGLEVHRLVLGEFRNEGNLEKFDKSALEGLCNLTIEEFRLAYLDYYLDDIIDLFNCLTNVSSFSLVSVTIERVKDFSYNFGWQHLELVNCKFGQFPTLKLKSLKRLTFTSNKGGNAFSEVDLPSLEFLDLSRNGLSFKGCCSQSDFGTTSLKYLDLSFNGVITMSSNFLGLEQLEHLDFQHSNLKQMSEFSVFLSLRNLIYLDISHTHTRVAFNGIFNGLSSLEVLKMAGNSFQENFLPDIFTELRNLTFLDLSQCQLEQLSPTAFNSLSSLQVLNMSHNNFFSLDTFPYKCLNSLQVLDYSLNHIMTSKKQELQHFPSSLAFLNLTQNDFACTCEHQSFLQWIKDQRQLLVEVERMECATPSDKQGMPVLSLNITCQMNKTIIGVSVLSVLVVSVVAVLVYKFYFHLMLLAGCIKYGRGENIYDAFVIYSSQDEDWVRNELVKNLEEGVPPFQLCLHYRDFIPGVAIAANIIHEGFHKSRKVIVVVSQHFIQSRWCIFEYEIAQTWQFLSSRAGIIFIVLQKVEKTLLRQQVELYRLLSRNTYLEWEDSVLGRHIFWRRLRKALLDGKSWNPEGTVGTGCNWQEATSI
Chain of Toll-like receptor 2 (O60603 whole entry): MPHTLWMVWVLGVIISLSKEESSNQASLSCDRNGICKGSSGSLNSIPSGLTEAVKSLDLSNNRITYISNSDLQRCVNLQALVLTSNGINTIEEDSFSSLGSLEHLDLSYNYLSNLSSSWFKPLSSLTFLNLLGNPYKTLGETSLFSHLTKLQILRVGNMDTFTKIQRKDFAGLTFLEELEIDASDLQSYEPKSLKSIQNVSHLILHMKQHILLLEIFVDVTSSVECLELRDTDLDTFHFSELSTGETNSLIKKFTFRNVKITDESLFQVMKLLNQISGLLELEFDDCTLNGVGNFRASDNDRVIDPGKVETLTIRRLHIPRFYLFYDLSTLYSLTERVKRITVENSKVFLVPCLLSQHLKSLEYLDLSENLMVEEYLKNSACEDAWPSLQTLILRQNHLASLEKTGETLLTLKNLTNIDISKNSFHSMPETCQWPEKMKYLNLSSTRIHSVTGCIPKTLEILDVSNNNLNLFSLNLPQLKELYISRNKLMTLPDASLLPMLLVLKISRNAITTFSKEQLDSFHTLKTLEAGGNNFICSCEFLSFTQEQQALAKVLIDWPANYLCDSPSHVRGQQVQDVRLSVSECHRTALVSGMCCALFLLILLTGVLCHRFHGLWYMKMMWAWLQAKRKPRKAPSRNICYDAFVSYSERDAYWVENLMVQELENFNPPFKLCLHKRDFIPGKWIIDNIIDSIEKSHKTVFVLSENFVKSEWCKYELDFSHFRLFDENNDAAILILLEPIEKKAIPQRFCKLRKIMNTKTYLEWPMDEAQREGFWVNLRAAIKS
Chain of Toll-like receptor 5 (O60602 whole entry): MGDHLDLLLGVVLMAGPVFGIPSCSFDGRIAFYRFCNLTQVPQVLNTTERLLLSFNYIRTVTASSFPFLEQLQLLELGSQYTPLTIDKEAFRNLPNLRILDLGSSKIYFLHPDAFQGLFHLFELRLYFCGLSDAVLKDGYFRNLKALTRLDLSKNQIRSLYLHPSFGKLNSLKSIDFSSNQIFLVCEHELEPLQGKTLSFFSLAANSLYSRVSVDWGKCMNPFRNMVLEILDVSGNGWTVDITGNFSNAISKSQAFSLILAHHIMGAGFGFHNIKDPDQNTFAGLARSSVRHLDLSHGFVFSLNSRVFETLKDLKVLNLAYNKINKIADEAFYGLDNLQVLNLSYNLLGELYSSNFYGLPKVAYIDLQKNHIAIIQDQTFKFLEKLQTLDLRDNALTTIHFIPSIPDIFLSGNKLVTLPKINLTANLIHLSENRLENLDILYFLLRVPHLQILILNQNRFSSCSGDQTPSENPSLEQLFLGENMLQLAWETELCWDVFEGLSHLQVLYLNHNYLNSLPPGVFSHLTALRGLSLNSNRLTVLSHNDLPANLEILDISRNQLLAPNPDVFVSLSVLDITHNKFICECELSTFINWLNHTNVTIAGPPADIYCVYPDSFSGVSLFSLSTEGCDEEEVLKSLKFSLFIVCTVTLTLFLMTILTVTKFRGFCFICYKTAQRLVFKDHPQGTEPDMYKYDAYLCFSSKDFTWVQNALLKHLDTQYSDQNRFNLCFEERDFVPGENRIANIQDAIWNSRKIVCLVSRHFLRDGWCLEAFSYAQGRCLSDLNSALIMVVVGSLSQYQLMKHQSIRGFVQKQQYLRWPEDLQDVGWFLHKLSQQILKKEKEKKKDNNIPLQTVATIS

As for `CCCCCn1cc(-c2ccccc2)nc1N`, the outcome in assay [1], in assay [4] and in assay [5] was Active. The result (on Toll-like receptor 2; in assay [3]; on Toll-like receptor 5; on Toll-like receptor 4) was inactive. In addition, the RUmax in assay [2] turned out to be 2.
